Most compounds without a hit are left out; they make up all but 2.9% or so of the library.
CAL PDZ FP-1: CAL PDZ (human) peptide binding inhibition | Q9HD26 | purified CAL PDZ, TMR-peptide fluorescence polarization, 1 h | inhibition, % at 24.9 µM | hit rate 0.92% among 300,000;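 active = mean inhibition of at least 30% with at least half of replicates also reaching 30%; inconclusive = no clear call, values can overlap the other calls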;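 note: 0% = DMSO neutral control and 100% = excess unlabeled competitor peptide PRC23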
S100A4 MyoIIA: inhibitors of human S100A4 binding to myosin IIA peptide. S100A4/TAMRA-MyoIIA peptide fluorescence polarization. inhibition, % at 10.7 µM. hit rate 0.14% among 360,000. AID 652163;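 active = mean inhibition of at least 70% across replicates, with every replicate also reaching that level; inconclusive = mean inhibition reaches 70% but some replicates fall short; inactive = mean inhibition below 70%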
Target sequence (P26447 whole entry, looked up): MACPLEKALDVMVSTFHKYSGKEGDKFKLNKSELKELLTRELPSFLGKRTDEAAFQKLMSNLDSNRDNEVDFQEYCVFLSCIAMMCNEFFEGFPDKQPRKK
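Assay system: human S100A4 monomer with TAMRA-labelled myosin IIA peptide / Buffer or medium: Calcium-containing HEPES buffer, pH 7.2 / Reagent: TAMRA-labelled myosin IIA heavy-chain peptide probe, 5 nM / Compound: one dose per compound / Timing: polarization read 5 min after assay mix addition, stable 5–60 min / Benchmarks: neutral control DMSO, positive control TFP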
DENV2 CPE rescue: DENV2-induced cell death inhibition; DENV2-infected cells, cytopathic effect rescue, plate reader; CPE inhibition, % at 9.99 µM; hit rate 1.7% among 350,000; in the data active = CPE inhibition above about 20%, passing the limit was not always enough; inconclusive = no clear call, values can overlap the other calls; tested in BHK-21 cells;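 note: 0% = median of neutral control wells and 100% = median of positive control wells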
ERAP1 inh: blocks human ERAP1 aminopeptidase activity. Q9NZ08. hit rate 0.15% among 340,000. AID 652197. inhibition, % at 10.7 µM. recombinant ERAP1, Leu-AMC fluorescence, 60 min;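 active = mean replicate inhibition of at least 30%, or all replicates individually reaching that 30% level; inactive = mean below 30% and not every replicate reaching it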;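 note: 0% = neutral control wells and 100% = L-leucinethiol positive control wells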
CAL PDZ FP-2: inhibitors of human CAL PDZ peptide binding; purified CAL PDZ, TMR-peptide fluorescence polarization, 1 h; inhibition, % at 20 µM; hit rate 0.02% among 330,000;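 active = highest replicate inhibition of at least 40%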;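 note: plate controls were DMSO neutral control wells for no effect and unlabeled competitor peptide control wells for full effect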
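material = purified tagged CAL PDZ domain construct (CerCALP) | buffer or medium = sodium phosphate/NaCl buffer pH 7.4 with TCEP, IgG, Thesit | reagent = TMR-labelled reporter peptide T*-PRC34 bound in PDZ groove | incubation = 1 h room-temperature incubation prior to read | measured by = fluorescence polarization (mP) | evaluation = percent inhibition from loss of millipolarization | control set = unlabelled peptide and DMSO controls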
SIRT5 block: blocks human SIRT5 desuccinylation of peptide; Q9NXA8; Purified SirT5, succinyl-peptide AMC, trypsin-coupled fluorescence; inhibition, % at 15 µM; hit rate 1.1% among 330,000; in the data active = inhibition above about 15%; inconclusive = no clear call, values can overlap the other calls
Target sequence (Q9NXA8 whole entry, looked up): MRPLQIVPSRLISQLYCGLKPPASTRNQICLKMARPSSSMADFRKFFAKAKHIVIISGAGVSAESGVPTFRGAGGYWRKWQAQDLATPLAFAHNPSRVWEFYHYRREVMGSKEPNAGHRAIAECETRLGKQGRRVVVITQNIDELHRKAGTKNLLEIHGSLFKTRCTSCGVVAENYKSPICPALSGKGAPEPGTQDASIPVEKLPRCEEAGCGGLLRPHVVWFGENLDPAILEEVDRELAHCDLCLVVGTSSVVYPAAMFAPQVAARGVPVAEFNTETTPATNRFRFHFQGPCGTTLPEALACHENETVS
Starred values were filed as active, the others as inactive; u = inconclusive; x = not tested or not shown; ! = not confirmed by another sample.

SMILES	CAL PDZ FP-1	S100A4 MyoIIA	DENV2 CPE rescue	ERAP1 inh	CAL PDZ FP-2	SIRT5 block
O=C(C[C@@H]1C[C@H]2c3cc(NC(=O)Cc4ccncc4)ccc3O[C@H]2[C@@H](CO)O1)NCCN1CCCCC1	x	1	35*	1	x	-1
O=C(O)C(Cc1ccc(Cl)cc1)NS(=O)(=O)c1ccc(Cl)cc1 (stereo unspecified)	0	-1	23*	-6	x	-3
O=C(Nc1ccc(N2CCCC2)cc1)c1ccccc1[N+](=O)[O-]	-2	-10	-1	-1	0	-3
CC(C)N1CCc2c(sc(NC(=O)c3ccc(S(=O)(=O)N(C)CC4CCCO4)cc3)c2C(N)=O)C1 (stereo unspecified)	-3	-8	-7	2	-3	-2
C[C@@H]1CN([C@H](C)CO)C(=O)Cc2cc(NS(=O)(=O)c3ccccc3)ccc2O[C@H]1CN(C)Cc1ccc(Oc2ccccc2)cc1	x	9	u	-1	x	14
Cc1cc(=O)oc2c(C)c(OC(C)C(=O)NC(Cc3c[nH]c4ccc(O)cc34)C(=O)O)ccc12 (stereo unspecified)	1	4	77*	2	0	0
CCCN1CCC(=O)N([C@H](COc2ccccc2)Cc2ccccc2)CC1	-3	2	-3	5	0	x
CC(C)OC(=O)c1ccc(NCc2cc(O)ccc2O)cc1	-2	1	51*	2	-1	x
O=C(Nc1ccc2c(c1)OCO2)N[C@H]1CC[C@@H](CC(=O)N2CCN(c3ccccc3)CC2)O[C@H]1CO	x	4	-5	1	x	1
O=C1CN(S(=O)(=O)c2ccccc2)C[C@H]2[C@@H](c3ccc(Br)cc3)[C@H](CO)N12	x	5	-9	-1	x	-2
CCC(=O)Nc1ccc2c(c1)C(=O)N(C)C[C@@H](OC)[C@@H](C)CN(Cc1ccccc1)[C@@H](C)CO2	x	51	-3	0	x	-1
C/C(=N\NC(=O)c1ccc(Br)cc1)c1cccc(NC(=O)c2cccnc2)c1	-4	-2	5	3	-3	20*
O=C(C[C@@H]1C[C@@H]2c3cc(NS(=O)(=O)c4ccc(F)cc4)ccc3O[C@@H]2[C@@H](CO)O1)NC1CCCC1	x	-4	14	-1	x	-3
COc1ccc(S(=O)(=O)N(C)C[C@@H]2OCCCC[C@H](C)Oc3ccc(NS(=O)(=O)c4c(C)noc4C)cc3C(=O)N([C@H](C)CO)C[C@H]2C)cc1	x	-19	96*	-2	x	5
O=C(Oc1ccccc1)N1CCCC1	-2	-9	-7	0	-2	-1
Cc1ccc2cc3c(N)c(C(=O)N4CCOCC4)sc3nc2c1	53*	x	x	x	0	x
CO[C@@H]1CN(C)C(=O)c2cc(NC(=O)Nc3ccccc3F)ccc2OC[C@@H](C)N(C(C)=O)C[C@H]1C	x	11	14	-6	x	3
COc1cc(/C=C/C(=O)OCC(=O)Nc2ccc(C)c(S(=O)(=O)N3CCCCC3)c2)ccc1O	-3	2	5	6	-1	x
COc1ccc(S(=O)(=O)Nc2ccc3c(c2)CC(=O)N([C@@H](C)CO)C[C@@H](C)[C@H](CN(C)Cc2ccc(-c4ccccc4)cc2)O3)cc1	x	-7	-22	2	x	-5
CCn1cc(C(=O)O)c(=O)c2cc(F)c(N3CCN(C(=S)NC(=O)c4ccc(F)cc4)CC3)cc21	7	0	-1	7	-1	1
C[C@@H]1CN([C@@H](C)CO)C(=O)c2cc(-c3ccccc3F)cnc2O[C@H]1CN(C)Cc1cccc(C(=O)O)c1	x	7	-3	0	x	2
C[C@@H]1CN([C@@H](C)CO)C(=O)Cc2cc(NS(=O)(=O)c3cccs3)ccc2O[C@H]1CN(C)Cc1ccc(-c2ccccc2)cc1	x	48	-12	-2	x	17*
CCOc1ccc(NC(=O)CN(C)CC(=O)NC2CCCc3ccccc32)cc1OCC (stereo unspecified)	40*	x	x	x	0	x
O=C(C[C@@H]1CC[C@@H](NC(=O)C2CC2)[C@@H](CO)O1)NCc1ccncc1	x	9	-6	-1	x	3
CCO[C@@H]1OC(C(=O)NCc2nc3ccccc3[nH]2)=C[C@H](c2csc3ccccc23)[C@H]1CCCO	3	-1	-1	-2	0	31*
SMILES	CAL PDZ FP-1	S100A4 MyoIIA	DENV2 CPE rescue	ERAP1 inh	CAL PDZ FP-2	SIRT5 block
COc1cccc(S(=O)(=O)N2C[C@@H](O)COC[C@H]3O[C@H](CC(=O)N4CCN(C)CC4)CC[C@@H]32)c1	x	-3	20*	6	x	-2
COCCNC(=O)C1(C)CCCN(C(=O)c2ccc(C(F)(F)F)cc2)C1 (stereo unspecified)	x	-3	50*	4	x	-7
C[C@H](CO)N1C[C@H](C)[C@H](CN(C)CC2CCCCC2)OCCCC[C@H](C)Oc2ccc(NC(=O)CCCCCC(=O)Nc3ccccc3N)cc2C1=O	x	-7	8	1	x	-1
CSCC[C@H](NC(=O)OC(C)(C)C)C(=O)N1CCC(C(=O)N[C@@H](C)C(=O)NCc2ccc(F)cc2)CC1	-2	-1	36*	-5	0	7
Nc1c2c(nc3ccccc13)CCCC2	0	-3	u	-4	-1	-4
COc1ccc2c3c(n(C)c2c1)[C@@H](CO)N(C(=O)Nc1ccccc1F)CC31CCN(C(C)=O)CC1	x	2	-7	3	x	2
CCCNC(=O)c1cc2c(c(-c3cccc(-c4ccccc4F)c3)n1)[C@H](CCO)N(C(=O)CC1CC1)C2	x	-7	82*	0	x	5
O=C1SCCN1N=Cc1ccc([N+](=O)[O-])o1	0	-10	-6	7	1	22*
Cc1cccc(CN2CCN(C(=O)c3cccc4ccccc34)CC2)c1	-6	2	43*	-2	0	-8
C[C@H](O)[C@@H]1CN2CCc3c([nH]c4ccccc34)[C@@H]2C[C@@H]1N(C)C(=S)Nc1ccc(C#N)cc1	x	-15	25*	0	x	3
COCCN(C(=O)COC(=O)CCOc1ccccc1)c1c(N)n(Cc2ccccc2)c(=O)[nH]c1=O	-4	-3	-5	13	-1	-3
CC(C)(C)OC(=O)N1CCC(NC(=O)c2nc[nH]c2C(=O)NC2CCN(C(=O)OC(C)(C)C)CC2)CC1	-2	1	-7	-3	0	-8
CN1C(=O)c2cc(NS(=O)(=O)c3cccc(F)c3)ccc2OC[C@H]2O[C@@H](CC(=O)O)CC[C@@H]21	x	8	71*	-6	x	1
Cc1nn(-c2ccccc2)c2c1C(c1ccc(F)cc1F)C(C#N)=C(N)O2 (stereo unspecified)	30*	x	x	x	-2	x
O=S(=O)(c1ccccc1)N1C[C@@H]2[C@H](c3ccccc31)[C@@H](CO)N2Cc1ccccc1	x	-4	5	2	x	1
C[C@H](CO)N1C[C@H](C)[C@H](CN(C)S(=O)(=O)c2ccccc2)Oc2ccc(NS(=O)(=O)c3cccs3)cc2CC1=O	x	-36	-10	-3	x	-2
C/C=C/c1ccc([C@H]2[C@@H](CO)N3C(=O)CN(S(=O)(=O)c4cccc(F)c4)C[C@H]23)cc1	x	3	4	x	x	1

High-throughput results from PubChem.
